Assay results published in ChEMBL document CHEMBL1126751, “Studies on quinazolines. 5. 2,3-dihydroimidazo[1,2-c]quinazoline derivatives: a novel class of potent and selective alpha 1-adrenoceptor antagonists and antihypertensive agents” (J Med Chem, 1993).
One block for each molecule: values may come before it.

Legend:
[1] = target: T1, Adrenergic receptor alpha-1 (Rattus norvegicus, UniProt P15823+P23944+P43140); assay: Binding affinity against alpha-1 adrenergic receptor by measuring displacement of [3H]prazosin from rat brain cortex membranes (in vitro).; type: cell membranes, Membrane
T1 sequence (P15823 whole entry): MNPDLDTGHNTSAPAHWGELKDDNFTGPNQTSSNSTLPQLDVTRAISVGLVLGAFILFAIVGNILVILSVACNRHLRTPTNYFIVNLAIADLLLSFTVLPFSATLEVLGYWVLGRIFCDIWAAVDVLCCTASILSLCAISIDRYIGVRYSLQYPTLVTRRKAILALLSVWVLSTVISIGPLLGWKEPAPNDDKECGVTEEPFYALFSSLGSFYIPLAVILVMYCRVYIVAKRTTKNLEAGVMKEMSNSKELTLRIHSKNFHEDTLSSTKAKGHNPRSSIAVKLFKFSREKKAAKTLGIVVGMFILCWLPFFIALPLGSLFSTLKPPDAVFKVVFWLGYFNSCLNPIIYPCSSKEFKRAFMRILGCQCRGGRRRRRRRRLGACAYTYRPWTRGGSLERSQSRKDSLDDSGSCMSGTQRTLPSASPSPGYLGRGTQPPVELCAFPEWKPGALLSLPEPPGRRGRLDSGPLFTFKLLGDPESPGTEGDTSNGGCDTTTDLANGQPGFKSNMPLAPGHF
T1 sequence (P23944 whole entry): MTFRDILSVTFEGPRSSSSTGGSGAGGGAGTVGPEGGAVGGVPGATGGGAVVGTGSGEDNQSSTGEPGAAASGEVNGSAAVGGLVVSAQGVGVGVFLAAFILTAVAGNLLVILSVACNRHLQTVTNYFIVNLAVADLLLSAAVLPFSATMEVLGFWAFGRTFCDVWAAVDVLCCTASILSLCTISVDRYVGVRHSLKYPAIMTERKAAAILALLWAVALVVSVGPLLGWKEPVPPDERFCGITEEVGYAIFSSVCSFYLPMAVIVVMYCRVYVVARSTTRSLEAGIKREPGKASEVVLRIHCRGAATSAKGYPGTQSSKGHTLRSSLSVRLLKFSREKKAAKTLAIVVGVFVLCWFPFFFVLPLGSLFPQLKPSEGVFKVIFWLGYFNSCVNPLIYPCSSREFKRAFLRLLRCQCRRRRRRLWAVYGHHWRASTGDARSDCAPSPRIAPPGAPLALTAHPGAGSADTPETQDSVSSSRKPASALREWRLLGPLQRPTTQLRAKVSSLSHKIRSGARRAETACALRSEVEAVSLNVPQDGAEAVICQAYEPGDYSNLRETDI
T1 sequence (P43140 whole entry): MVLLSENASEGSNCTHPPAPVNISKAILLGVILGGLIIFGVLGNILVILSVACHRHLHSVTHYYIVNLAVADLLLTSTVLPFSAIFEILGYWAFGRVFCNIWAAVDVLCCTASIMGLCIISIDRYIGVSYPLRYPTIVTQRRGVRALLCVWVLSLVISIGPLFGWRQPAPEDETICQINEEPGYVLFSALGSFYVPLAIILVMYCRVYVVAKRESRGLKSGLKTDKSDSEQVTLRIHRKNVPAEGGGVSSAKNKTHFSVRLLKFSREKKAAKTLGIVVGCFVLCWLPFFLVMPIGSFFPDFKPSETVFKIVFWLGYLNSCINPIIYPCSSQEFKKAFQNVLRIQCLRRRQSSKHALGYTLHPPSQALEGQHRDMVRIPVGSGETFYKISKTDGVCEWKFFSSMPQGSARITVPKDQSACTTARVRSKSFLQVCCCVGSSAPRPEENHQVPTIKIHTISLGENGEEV

Rattus norvegicus [2] = assay: Blood pressure lowering activity in spontaneously hypertensive rats (SHR) after 6 hours of administration (iv) of dose of 4.0 mg/kg […]; type: functional
Rattus norvegicus [3] = assay: Blood pressure lowering activity in spontaneously hypertensive rats (SHR) after 1 hour of administration (iv) of dose of 4.0 mg/kg […]; type: functional
Rattus norvegicus [4] = assay: Blood pressure lowering activity in spontaneously hypertensive rats (SHR) after 1 hour of administration (iv) of dose of 2.0 mg/kg […]; type: functional
Rattus norvegicus [5] = assay: Blood pressure lowering activity in spontaneously hypertensive rats (SHR) after 6 hours of administration (iv) of dose of 0.5 mg/kg […]; type: functional
Rattus norvegicus [6] = assay: Blood pressure lowering activity in spontaneously hypertensive rats (SHR) after 6 hours of administration (iv) of dose of 2.0 mg/kg […]; type: functional
Rattus norvegicus [7] = assay: Blood pressure lowering activity in spontaneously hypertensive rats (SHR) after 1 hour of administration (iv) of dose of 0.5 mg/kg […]; type: functional
[8] = target: T2, Adrenergic receptor alpha-2 (Rattus norvegicus, UniProt P22086+P19328+P22909); assay: Binding affinity against alpha-2 adrenergic receptor by measuring displacement of [3H]clonidine from rat brain cortex membranes (in vitro).; type: cell membranes, Membrane
T2 sequence (P22086 whole entry): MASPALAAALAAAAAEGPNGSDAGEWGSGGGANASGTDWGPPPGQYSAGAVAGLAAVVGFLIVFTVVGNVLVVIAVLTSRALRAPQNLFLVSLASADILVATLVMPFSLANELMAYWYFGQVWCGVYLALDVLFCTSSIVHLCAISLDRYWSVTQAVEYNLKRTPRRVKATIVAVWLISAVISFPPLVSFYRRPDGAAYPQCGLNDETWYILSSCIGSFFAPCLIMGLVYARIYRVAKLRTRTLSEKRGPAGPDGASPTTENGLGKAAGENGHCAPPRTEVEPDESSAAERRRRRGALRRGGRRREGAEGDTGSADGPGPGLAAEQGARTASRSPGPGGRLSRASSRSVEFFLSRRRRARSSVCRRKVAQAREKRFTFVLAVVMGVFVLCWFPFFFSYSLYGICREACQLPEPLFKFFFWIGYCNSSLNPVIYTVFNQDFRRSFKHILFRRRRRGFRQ
T2 sequence (P19328 whole entry): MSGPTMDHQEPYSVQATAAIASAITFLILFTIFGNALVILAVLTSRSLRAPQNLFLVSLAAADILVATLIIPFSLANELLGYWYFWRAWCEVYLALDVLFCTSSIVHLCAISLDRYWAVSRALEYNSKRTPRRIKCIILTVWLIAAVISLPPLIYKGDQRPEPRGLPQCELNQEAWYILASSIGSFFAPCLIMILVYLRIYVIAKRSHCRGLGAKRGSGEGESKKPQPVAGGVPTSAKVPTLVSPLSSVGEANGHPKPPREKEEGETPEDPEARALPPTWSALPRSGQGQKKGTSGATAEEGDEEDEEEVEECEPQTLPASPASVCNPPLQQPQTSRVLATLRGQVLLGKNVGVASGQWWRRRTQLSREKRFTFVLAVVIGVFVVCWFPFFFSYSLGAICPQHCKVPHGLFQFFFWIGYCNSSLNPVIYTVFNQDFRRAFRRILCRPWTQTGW
T2 sequence (P22909 whole entry): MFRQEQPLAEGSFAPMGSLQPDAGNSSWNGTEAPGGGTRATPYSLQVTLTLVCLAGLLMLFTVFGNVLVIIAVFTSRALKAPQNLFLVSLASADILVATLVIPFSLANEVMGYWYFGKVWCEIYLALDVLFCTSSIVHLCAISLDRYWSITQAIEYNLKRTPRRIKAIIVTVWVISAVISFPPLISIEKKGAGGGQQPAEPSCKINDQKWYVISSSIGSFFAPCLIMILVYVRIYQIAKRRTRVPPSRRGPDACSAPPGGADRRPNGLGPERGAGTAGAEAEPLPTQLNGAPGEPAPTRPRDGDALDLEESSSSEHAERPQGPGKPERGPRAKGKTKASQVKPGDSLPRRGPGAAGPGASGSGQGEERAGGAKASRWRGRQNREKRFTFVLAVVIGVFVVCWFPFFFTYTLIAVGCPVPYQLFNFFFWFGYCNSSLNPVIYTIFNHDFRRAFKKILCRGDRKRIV

Rattus norvegicus [9] = assay: Blood pressure lowering activity in spontaneously hypertensive rats (SHR) after 1 hour of administration (iv) of dose of 1.0 mg/kg; type: functional
Rattus norvegicus [10] = assay: Blood pressure lowering activity in spontaneously hypertensive rats (SHR) after 1 hour of administration (iv) of dose of 0.5 mg/kg; type: functional
Rattus norvegicus [11] = assay: Inhibitory concentration against 5-HT in conscious spontaneously […] rats (SHR); type: functional, organism-based
Rattus norvegicus [12] = assay: Blood pressure lowering activity in spontaneously hypertensive rats (SHR) after 6 hours of administration (iv) of dose of 0.5 mg/kg; type: functional
Rattus norvegicus [13] = assay: Inhibitory concentration against phenylephrine in conscious spontaneously […] rats (SHR); type: functional, organism-based
Rattus norvegicus [14] = assay: Blood pressure lowering activity in spontaneously hypertensive rats (SHR) after 6 hours of administration (iv) of dose of 0.25 mg/kg; type: functional
Procedure, shortened: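 Anesthetized spontaneously hypertensive rats of either sex, 250–300 g (pentobarbital sodium 40–50 mg/kg ip). Compound given iv via cannulated femoral vein. Arterial pressure recorded via right femoral artery cannula with pressure transducer, body temperature held at 37.5 °C. Value is maximum change in mean blood pressure (mmHg) at the time point. Groups of four to six animals.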

Rattus norvegicus [15] = assay: Blood pressure lowering activity in spontaneously hypertensive rats (SHR) after 6 hours of administration (iv) of dose of 1.0 mg/kg; type: functional
[16] = target: T1, Adrenergic receptor alpha-1; assay: Alpha-1-antagonistic activity against phenylephrine in rat aorta; type: functional, tissue-based
Rattus norvegicus [17] = assay: Blood pressure lowering activity in spontaneously hypertensive rats (SHR) after 6 hours of administration (iv) of dose of 1.0 mg/kg […]; type: functional
Rattus norvegicus [18] = assay: Blood pressure lowering activity in spontaneously hypertensive rats (SHR) after 1 hour of administration (iv) of dose of 1.0 mg/kg […]; type: functional
Rattus norvegicus [19] = assay: Blood pressure lowering in spontaneously hypertensive rats (SHR) after 1 hour of administration (iv) of dose of 4.0 mg/kg […]; type: functional

Ki [1]: 158 nM
SMILES: SC1=Nc2ccccc2C2=NC(CN3CCN(c4ccccc4)CC3)CN12 (stereo unspecified)
MBP (Rattus norvegicus [2]): -22.5 mmHg
MBP (Rattus norvegicus [3]): -33.9 mmHg

Ki [1]: 0.068 nM
Ki [8]: 810 nM
SMILES: CN1C(=O)N2C(=NCC2CN2CCN(c3ccccc3Cl)CC2)c2ccccc21 (stereo unspecified)
MBP (Rattus norvegicus [4]): -24 mmHg
MBP (Rattus norvegicus [5]): -5.9 mmHg
MBP (Rattus norvegicus [6]): -14 mmHg
MBP (Rattus norvegicus [7]): -8.3 mmHg

IC50 (Rattus norvegicus [11]): 0.36 nM
IC50 (Rattus norvegicus [13]): 0.44 nM
Ki [1]: 2.01 nM
pA2 [16]: 9.82
Ki [8]: 3860 nM
SMILES: O=C1Nc2ccccc2C2=NC(CN3CCN(c4ccccc4)CC3)CN12 (stereo unspecified)
MBP (Rattus norvegicus [9]): -57.5 mmHg
MBP (Rattus norvegicus [10]): -49.3 mmHg
MBP (Rattus norvegicus [12]): -32.5 mmHg
MBP (Rattus norvegicus [14]): -8.75 mmHg
MBP (Rattus norvegicus [15]): -44.5 mmHg

Ki [1]: 15 nM
SMILES: CN1C(=O)N2C(=NCC2CN2CCN(c3ccccc3)CC2)c2ccccc21 (stereo unspecified)
MBP (Rattus norvegicus [17]): -20 mmHg
MBP (Rattus norvegicus [18]): -23.3 mmHg

Ki [1]: 850 nM
Ki [8]: > 10000 nM
SMILES: O=C1Nc2ccccc2C2=NC(CN3CCN(Cc4ccccc4)CC3)CN12 (stereo unspecified)
MBP (Rattus norvegicus [19]): -43.7 mmHg

IC50 (Rattus norvegicus [11]): 27.8 nM
IC50 (Rattus norvegicus [13]): 5.73 nM
SMILES: O=C(c1ccc(F)cc1)C1CCN(CCn2c(=O)[nH]c3ccccc3c2=O)CC1 [KETANSERIN]

Ki [1]: 1.3 nM
Ki [8]: 3450 nM
SMILES: COc1ccccc1N1CCN(CC2CN3C(=O)Nc4ccccc4C3=N2)CC1 (stereo unspecified)
MBP (Rattus norvegicus [10]): -20 mmHg
MBP (Rattus norvegicus [12]): -18.8 mmHg
